# Assay results collected from several papers.
# Target: Homeodomain-interacting protein kinase 2 (HIPK2, Homo sapiens, UniProt Q9H2X6)
# Observed: enzyme activity
# Mode: inhibitor
SMILES,method,tested at,remaining activity
CC(C)(C)c1nc2c(s1)c1nc(N)ncc1c1ccc(NS(=O)(=O)c3c(F)cccc3F)c(F)c12,radiometric,1 µM,80%
Cc1cnc(NC2CCOCC2)nc1-n1cnc(C(=O)NC(CN)c2cc(F)cc(Cl)c2)c1 (stereo not shown),radiometric,1 µM,92%
O=C(O)c1ccc2c(c1)nc(NCCc1ccccc1)c1ccncc12,radiometric,1 µM,4%
Nc1nc(NC2CCCCC2)sc1C(=O)c1ccccc1,,10 µM,64%
O=C(Nc1cnn(-c2csc(C(=O)NC3COC3)c2)c1)Nc1c(F)cccc1Cl,,5 µM,92.6%
CCCOc1ccc(OC)c(F)c1C(=O)c1ccc(C(=O)N[C@@H]2CNC[C@H]2NC(=O)c2ccc3[nH]ncc3c2)cc1,,10 µM,94%
O=C(O)c1ccc2c(c1)nc(NCCc1cccc(F)c1)c1ncncc12,radiometric,1 µM,6%
COc1cc(Cl)c(C(=O)N[C@@H](CN[C@H]2CC[C@@H](N)CC2)Cc2ccc(C#N)cc2)cc1-c1ccc(CN[C@H](C)c2ccc(C)cc2)o1,,1 µM,105%
O=C(O)c1ccc2c(c1)nc(Nc1ccccc1)c1ncncc12,radiometric,1 µM,2%
CCN(CC)c1ccc(C2=NNC(=O)CC2C)cc1[N+](=O)[O-] (stereo not shown),,10 µM,106%
Cc1sc(C(=O)NC2COC2)cc1-n1cc(NC(=O)Nc2c(F)cccc2Cl)cn1,,10 µM,103%
Oc1cccc(-c2nc(N3CCOCC3)c3oc4ncccc4c3n2)c1,,10 µM,18%
Cc1ccc(C(=O)Nc2ccc(CN3CCN(C)CC3)c(C(F)(F)F)c2)cc1C#Cc1cnc2cccnn12,,23.5 nM,100%
